Source: ChEMBL document CHEMBL2029200, “Discovery of a novel melanin concentrating hormone receptor 1 (MCHR1) antagonist with reduced hERG inhibition” (Bioorg Med Chem Lett, 2012)
Activity calls are given as the source filed them. The calls are words filed in the database; no cut-off is given here.

Tests used:
[1] = target: T1, Voltage-gated inwardly rectifying potassium channel KCNH2 (Homo sapiens, UniProt Q12809); assay: Binding affinity to human Erg
[2] = target: T2, Melanin-concentrating hormone receptor 1 (Homo sapiens, UniProt Q99705); assay: Displacement of [125I]-MCH from MCHR1 after 2 hrs by scintillation counting
T2 sequence (Q99705 whole entry): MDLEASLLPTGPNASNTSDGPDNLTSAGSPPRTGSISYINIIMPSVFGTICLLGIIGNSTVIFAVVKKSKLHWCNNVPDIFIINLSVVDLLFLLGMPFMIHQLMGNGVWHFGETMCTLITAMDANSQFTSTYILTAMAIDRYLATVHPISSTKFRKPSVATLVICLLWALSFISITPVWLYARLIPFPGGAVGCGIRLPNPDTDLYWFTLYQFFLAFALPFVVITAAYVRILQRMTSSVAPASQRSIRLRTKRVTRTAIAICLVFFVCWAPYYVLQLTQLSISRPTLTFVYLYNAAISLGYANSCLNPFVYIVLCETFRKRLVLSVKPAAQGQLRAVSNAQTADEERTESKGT
Procedure, shortened: (§1)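 Competition binding on MCHR1 membrane preparation with 125I-MCH tracer. Compound diluted in 50 mM Tris pH 7.4, 10 mM MgCl2, 2.5 mM EDTA, 0.2% BSA. Incubation 2 h at 37 °C with shaking. Bound and free ligand separated by vacuum filtration through BSA-pretreated filter plates. Filters washed 4 times in Hepes/NaCl/BSA buffer, then counted by scintillation.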

[3] = target: T1, Voltage-gated inwardly rectifying potassium channel KCNH2; assay: Inhibition of human Erg expressed in HEK293 cells assessed as rubidium efflux after 4 hrs by atomic absorbance spectrometric analysis
[4] = target: T2, Melanin-concentrating hormone receptor 1; assay: Binding affinity to human MCHR1; procedure, shortened: as §1
[5] = target: T2, Melanin-concentrating hormone receptor 1; assay: Antagonist activity at human MCHR1 assessed inhibition of MCH-mediated intracellular Ca2+ calcium mobilization by aequorin assay; type: functional, cell-based
Procedure, shortened: (§2)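 MCH-evoked intracellular Ca2+ mobilization read by aequorin luminescence in cells. Antagonism measured as blockade of the MCH response.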

[6] = target: Melanin-concentrating hormone receptor 1 (Mus musculus, UniProt Q8JZL2); assay: Antagonist activity at mouse MCHR1 assessed inhibition of MCH-mediated intracellular Ca2+ calcium mobilization; type: functional, cell-based; procedure, shortened: as §2
Chain of Melanin-concentrating hormone receptor 1 (Mus musculus, UniProt Q8JZL2) (Q8JZL2 whole entry): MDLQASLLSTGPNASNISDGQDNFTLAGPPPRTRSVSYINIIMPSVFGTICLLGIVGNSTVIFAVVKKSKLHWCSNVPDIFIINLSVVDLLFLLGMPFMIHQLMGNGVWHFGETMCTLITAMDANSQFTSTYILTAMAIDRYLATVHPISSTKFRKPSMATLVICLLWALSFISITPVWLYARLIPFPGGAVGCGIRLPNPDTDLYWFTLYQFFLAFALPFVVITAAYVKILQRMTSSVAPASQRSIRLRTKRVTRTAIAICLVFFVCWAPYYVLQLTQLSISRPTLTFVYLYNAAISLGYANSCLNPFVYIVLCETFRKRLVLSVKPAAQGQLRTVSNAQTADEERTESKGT

[7] = target: Melanin-concentrating hormone receptor 1 (Rattus norvegicus, UniProt P97639); assay: Antagonist activity at rat MCHR1 assessed inhibition of MCH-mediated intracellular Ca2+ calcium mobilization; type: functional, cell-based; procedure, shortened: as §2
Chain of Melanin-concentrating hormone receptor 1 (Rattus norvegicus, UniProt P97639) (P97639 whole entry): as the sequence (Q8JZL2 whole entry) above, with A5T, F24L, A27P, P29S, R34G, A138T counted along it

[8] = target: Melanin-concentrating hormone receptor 1 (Macaca mulatta, UniProt Q8MJ89); assay: Antagonist activity at rhesus monkey MCHR1 assessed inhibition of MCH-mediated intracellular Ca2+ calcium mobilization; type: functional, cell-based; procedure, shortened: as §2
Chain of Melanin-concentrating hormone receptor 1 (Macaca mulatta, UniProt Q8MJ89) (Q8MJ89 whole entry): as the sequence (Q99705 whole entry) above, with A14T, T33S, I36V, T60M counted along it

[9] = target: Melanin-concentrating hormone receptor 2 (Homo sapiens, UniProt Q969V1); assay: Antagonist activity at human MCHR2 assessed inhibition of MCH-mediated intracellular Ca2+ calcium mobilization; type: functional, cell-based; procedure, shortened: as §2
Chain of Melanin-concentrating hormone receptor 2 (Q969V1 whole entry): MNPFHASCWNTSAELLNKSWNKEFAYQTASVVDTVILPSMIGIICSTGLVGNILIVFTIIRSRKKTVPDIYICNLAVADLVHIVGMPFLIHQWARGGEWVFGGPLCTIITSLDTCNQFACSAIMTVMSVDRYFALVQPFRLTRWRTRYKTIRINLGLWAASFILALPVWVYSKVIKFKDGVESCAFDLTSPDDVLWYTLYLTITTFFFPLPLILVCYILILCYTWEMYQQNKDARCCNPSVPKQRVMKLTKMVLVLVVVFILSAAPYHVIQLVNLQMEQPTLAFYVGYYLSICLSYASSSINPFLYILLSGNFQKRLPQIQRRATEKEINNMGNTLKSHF

[10] = target: 5-hydroxytryptamine receptor 1A (Homo sapiens, UniProt P08908); assay: Binding affinity to serotonin 5HT1A receptor
[11] = target: 5-hydroxytryptamine receptor 2A (Homo sapiens, UniProt P28223); assay: Binding affinity to serotonin 5HT2A receptor
[12] = target: T3, 5-hydroxytryptamine receptor 2C (Homo sapiens, UniProt P28335); assay: Binding affinity to serotonin 5HT2C receptor
T3 sequence (P28335 whole entry): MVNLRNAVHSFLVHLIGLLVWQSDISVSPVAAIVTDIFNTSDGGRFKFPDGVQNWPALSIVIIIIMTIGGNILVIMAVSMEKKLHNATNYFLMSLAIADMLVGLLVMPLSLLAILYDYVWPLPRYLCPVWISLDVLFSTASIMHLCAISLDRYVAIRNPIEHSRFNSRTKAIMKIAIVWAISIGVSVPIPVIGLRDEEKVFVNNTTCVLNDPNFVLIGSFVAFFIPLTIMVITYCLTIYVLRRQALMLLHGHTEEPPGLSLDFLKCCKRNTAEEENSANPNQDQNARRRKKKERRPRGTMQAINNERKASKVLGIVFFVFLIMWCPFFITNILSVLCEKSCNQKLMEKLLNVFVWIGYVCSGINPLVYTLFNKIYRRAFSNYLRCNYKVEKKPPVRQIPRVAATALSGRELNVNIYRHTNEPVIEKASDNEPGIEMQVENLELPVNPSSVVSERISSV

[13] = target: T3, 5-hydroxytryptamine receptor 2C; assay: Antagonist activity at serotonin 5HT2C receptor assessed as blockage of intracellular calcium mobilization; type: functional, cell-based
D(1A) dopamine receptor = D(1A) dopamine receptor (Homo sapiens, UniProt P21728); assay: Binding affinity to dopamine D1 receptor
D(2) dopamine receptor = D(2) dopamine receptor (Homo sapiens, UniProt P14416); assay: Binding affinity to dopamine D2 receptor
Chain of D(2) dopamine receptor (P14416 whole entry): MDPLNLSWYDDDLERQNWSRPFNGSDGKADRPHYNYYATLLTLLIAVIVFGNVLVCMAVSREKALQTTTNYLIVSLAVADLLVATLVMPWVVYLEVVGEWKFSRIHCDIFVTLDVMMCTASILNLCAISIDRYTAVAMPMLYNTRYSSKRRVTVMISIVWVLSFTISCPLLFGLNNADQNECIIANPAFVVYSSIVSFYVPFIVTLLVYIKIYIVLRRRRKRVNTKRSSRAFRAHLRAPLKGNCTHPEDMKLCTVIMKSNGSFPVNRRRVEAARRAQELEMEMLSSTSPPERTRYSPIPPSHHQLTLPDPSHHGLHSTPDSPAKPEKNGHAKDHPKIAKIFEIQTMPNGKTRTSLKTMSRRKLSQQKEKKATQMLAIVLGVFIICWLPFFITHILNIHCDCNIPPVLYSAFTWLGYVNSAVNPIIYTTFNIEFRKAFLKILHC

[14] = target: Alpha-2A adrenergic receptor (Homo sapiens, UniProt P08913); assay: Binding affinity to adrenergic alpha2A receptor
[15] = target: Alpha-2C adrenergic receptor (Homo sapiens, UniProt P18825); assay: Binding affinity to adrenergic alpha2C receptor
Chain of Alpha-2C adrenergic receptor (P18825 whole entry): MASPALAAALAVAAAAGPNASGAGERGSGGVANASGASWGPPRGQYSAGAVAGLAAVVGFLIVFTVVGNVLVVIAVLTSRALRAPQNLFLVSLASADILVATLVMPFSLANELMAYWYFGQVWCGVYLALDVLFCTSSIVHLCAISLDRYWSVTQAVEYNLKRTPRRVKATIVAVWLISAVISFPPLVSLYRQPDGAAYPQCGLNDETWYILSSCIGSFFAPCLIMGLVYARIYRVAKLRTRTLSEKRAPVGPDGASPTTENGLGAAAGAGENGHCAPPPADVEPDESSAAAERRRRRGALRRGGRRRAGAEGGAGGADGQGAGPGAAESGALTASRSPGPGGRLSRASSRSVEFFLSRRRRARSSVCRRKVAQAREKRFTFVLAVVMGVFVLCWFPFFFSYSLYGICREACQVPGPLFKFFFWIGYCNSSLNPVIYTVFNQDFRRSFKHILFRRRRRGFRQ

Mu-type opioid receptor = Mu-type opioid receptor (Homo sapiens, UniProt P35372); assay: Binding affinity to opioid mu receptor
[16] = target: Muscarinic acetylcholine receptor M2 (Homo sapiens, UniProt P08172); assay: Binding affinity to muscarinic M2 receptor
[17] = target: Muscarinic acetylcholine receptor M3 (Homo sapiens, UniProt P20309); assay: Binding affinity to muscarinic M3 receptor
[18] = target: Sodium-dependent noradrenaline transporter (Homo sapiens, UniProt P23975); assay: Binding affinity to norepinephrine transporter
Chain of Sodium-dependent noradrenaline transporter (P23975 whole entry): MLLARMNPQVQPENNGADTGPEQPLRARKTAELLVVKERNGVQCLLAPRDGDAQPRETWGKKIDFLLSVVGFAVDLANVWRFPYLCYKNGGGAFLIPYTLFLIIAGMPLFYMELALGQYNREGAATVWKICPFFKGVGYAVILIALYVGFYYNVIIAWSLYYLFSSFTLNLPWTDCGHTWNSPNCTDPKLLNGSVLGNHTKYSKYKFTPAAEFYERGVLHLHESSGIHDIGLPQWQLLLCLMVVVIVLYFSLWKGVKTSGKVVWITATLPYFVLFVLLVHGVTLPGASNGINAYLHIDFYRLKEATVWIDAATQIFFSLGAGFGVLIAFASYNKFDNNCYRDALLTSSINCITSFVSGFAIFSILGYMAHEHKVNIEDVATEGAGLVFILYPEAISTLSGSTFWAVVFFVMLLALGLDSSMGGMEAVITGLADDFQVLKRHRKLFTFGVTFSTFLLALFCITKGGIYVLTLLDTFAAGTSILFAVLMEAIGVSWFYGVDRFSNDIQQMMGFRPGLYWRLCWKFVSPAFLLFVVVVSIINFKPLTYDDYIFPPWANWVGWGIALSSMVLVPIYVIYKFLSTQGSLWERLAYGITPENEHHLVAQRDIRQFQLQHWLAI

[19] = target: Sodium-dependent serotonin transporter (Homo sapiens, UniProt P31645); assay: Binding affinity to serotonin transporter
Chain of Sodium-dependent serotonin transporter (P31645 whole entry): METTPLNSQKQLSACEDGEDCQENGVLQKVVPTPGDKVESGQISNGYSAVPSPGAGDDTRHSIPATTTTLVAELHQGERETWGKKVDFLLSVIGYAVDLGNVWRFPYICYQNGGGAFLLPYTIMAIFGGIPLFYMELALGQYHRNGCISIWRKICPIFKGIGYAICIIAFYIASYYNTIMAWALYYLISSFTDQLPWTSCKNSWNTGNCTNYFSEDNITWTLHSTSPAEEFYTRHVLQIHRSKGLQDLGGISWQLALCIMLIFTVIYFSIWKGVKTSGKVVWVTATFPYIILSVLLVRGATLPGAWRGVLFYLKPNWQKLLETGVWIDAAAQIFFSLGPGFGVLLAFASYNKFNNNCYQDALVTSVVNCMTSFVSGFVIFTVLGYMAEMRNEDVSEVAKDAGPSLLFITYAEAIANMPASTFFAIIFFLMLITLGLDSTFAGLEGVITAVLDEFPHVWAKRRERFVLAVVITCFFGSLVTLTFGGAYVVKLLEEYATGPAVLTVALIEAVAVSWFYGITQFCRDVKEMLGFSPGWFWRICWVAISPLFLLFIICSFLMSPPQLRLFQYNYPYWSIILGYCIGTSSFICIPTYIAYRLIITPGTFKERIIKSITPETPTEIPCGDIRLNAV

[20] = Clearance in mouse at 0.5 mg/kg, iv; type: ADME, organism-based; parameters: dose 0.5 mg/kg, route intravenous; conditions: in vivo
Procedure, shortened: (§3)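 Pharmacokinetics determined after IV dosing at 0.5 mg/kg and oral dosing at 3 mg/kg.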

[21] = Volume of distribution at steady state in mouse at 0.5 mg/kg, iv; type: ADME, organism-based; parameters: dose 0.5 mg/kg, route intravenous; conditions: in vivo, read-out: Vdss; procedure, shortened: as §3
[22] = Clearance in rat at 0.5 mg/kg, iv; type: ADME, organism-based; parameters: dose 0.5 mg/kg, route intravenous; conditions: in vivo; procedure, shortened: as §3
[23] = Volume of distribution at steady state in rat at 0.5 mg/kg, iv; type: ADME, organism-based; parameters: dose 0.5 mg/kg, route intravenous; conditions: in vivo, read-out: Vdss; procedure, shortened: as §3
[24] = Clearance in beagle dog at 0.5 mg/kg, iv; type: ADME, organism-based, Canis lupus familiaris; parameters: dose 0.5 mg/kg, route intravenous; conditions: in vivo; procedure, shortened: as §3
[25] = Volume of distribution at steady state in beagle dog at 0.5 mg/kg, iv; type: ADME, organism-based, Canis lupus familiaris; parameters: dose 0.5 mg/kg, route intravenous; conditions: in vivo, read-out: Vdss; procedure, shortened: as §3
[26] = Clearance in cynomolgus monkey at 0.5 mg/kg, iv; type: ADME, organism-based, Macaca fascicularis; parameters: dose 0.5 mg/kg, route intravenous; conditions: in vivo; procedure, shortened: as §3
[27] = Volume of distribution at steady state in cynomolgus monkey at 0.5 mg/kg, iv; type: ADME, organism-based, Macaca fascicularis; parameters: dose 0.5 mg/kg, route intravenous; conditions: in vivo, read-out: Vdss; procedure, shortened: as §3
[28] = Mean residence time in mouse at 3 mg/kg, po; type: ADME, organism-based; parameters: dose 3 mg/kg, route oral; conditions: in vivo; procedure, shortened: as §3
[29] = Mean residence time in rat at 3 mg/kg, po; type: ADME, organism-based; parameters: dose 3 mg/kg, route oral; conditions: in vivo; procedure, shortened: as §3
[30] = Mean residence time in beagle dog at 3 mg/kg, po; type: ADME, organism-based, Canis lupus familiaris; parameters: dose 3 mg/kg, route oral; conditions: in vivo; procedure, shortened: as §3
[31] = Mean residence time in cynomolgus monkey at 3 mg/kg, po; type: ADME, organism-based, Macaca fascicularis; parameters: dose 3 mg/kg, route oral; conditions: in vivo; procedure, shortened: as §3
[32] = Oral bioavailability in mouse at 3 mg/kg; type: ADME, organism-based; conditions: in vivo; procedure, shortened: as §3
[33] = Oral bioavailability in rat at 3 mg/kg; type: ADME, organism-based; conditions: in vivo; procedure, shortened: as §3
[34] = Oral bioavailability in beagle dog at 3 mg/kg; type: ADME, organism-based, Canis lupus familiaris; conditions: in vivo; procedure, shortened: as §3
[35] = Oral bioavailability in cynomolgus monkey at 3 mg/kg; type: ADME, organism-based, Macaca fascicularis; conditions: in vivo; procedure, shortened: as §3
[36] = Ratio of drug uptake in blood to plasma of rat at 10 mg/kg, po; type: ADME, organism-based; parameters: dose 10 mg/kg, route oral; conditions: blood and plasma
Procedure, shortened: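 Single 10 mg/kg oral dose. Drug concentration in whole blood was divided by the plasma concentration to give the [blood]/[plasma] ratio. Brain/plasma and CSF/plasma ratios were obtained after the same dose.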

[37] = Ratio of drug uptake in brain to plasma of rat at 10 mg/kg, po; type: ADME, organism-based; parameters: dose 10 mg/kg, route oral; conditions: brain and plasma, read-out: BPR
[38] = Ratio of drug uptake in CSF to plasma of rat at 10 mg/kg, po; type: ADME, organism-based; parameters: dose 10 mg/kg, route oral; conditions: CSF and plasma
Rhesus monkey = assay: Cardiotoxicity in rhesus monkey assessed as QT prolongation administered as bolus dose; type: toxicity, organism-based, Macaca mulatta; conditions: in vivo
Procedure, shortened: (§4)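 Anesthetized rhesus monkeys received an IV bolus followed by a 45 min IV infusion. QTc recorded throughout.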

[39] = Plasma concentration in iv dosed rhesus monkey after 45 mins; type: ADME, organism-based, Macaca mulatta; procedure, shortened: as §4
Cynomolgus monkey = assay: Cardiotoxicity in cynomolgus monkey assessed as QT prolongation at 30 mg/kg, po; type: toxicity, organism-based, Macaca fascicularis; parameters: dose 30 mg/kg, route oral; conditions: in vivo
Procedure, shortened: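 Cynomolgus monkeys (n = 3) given a single 30 mg/kg oral dose; QTc monitored.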

Canis familiaris [40] = assay: Cardiotoxicity in dog assessed as QT prolongation at 300 mg/kg, po; type: toxicity, organism-based, Canis lupus familiaris; parameters: dose 300 mg/kg, route oral; conditions: in vivo
Procedure, shortened: (§5)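 Dogs dosed orally at 300 mg/kg in a 4 h study. QTc monitored throughout; plasma Cmax determined.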

[41] = Cmax in dog at 300 mg/kg, po; type: ADME, organism-based, Canis lupus familiaris; parameters: dose 300 mg/kg, route oral; conditions: in vivo; procedure, shortened: as §5
Canis familiaris [42] = assay: Cardiotoxicity in dog assessed as QT prolongation at 100 mg/kg, po BID for 28 days; type: toxicity, organism-based, Canis lupus familiaris; parameters: dose 100 mg/kg, route oral; conditions: in vivo, 672 h
Mus musculus = assay: Antiobesity activity in high fat diet-fed C57BL/6 mouse assessed as reduction in body weight at 3 mg/kg, po daily measured up to day 137 relative to control; type: functional, organism-based; parameters: dose 3 mg/kg

T1 sequence (Q12809 whole entry): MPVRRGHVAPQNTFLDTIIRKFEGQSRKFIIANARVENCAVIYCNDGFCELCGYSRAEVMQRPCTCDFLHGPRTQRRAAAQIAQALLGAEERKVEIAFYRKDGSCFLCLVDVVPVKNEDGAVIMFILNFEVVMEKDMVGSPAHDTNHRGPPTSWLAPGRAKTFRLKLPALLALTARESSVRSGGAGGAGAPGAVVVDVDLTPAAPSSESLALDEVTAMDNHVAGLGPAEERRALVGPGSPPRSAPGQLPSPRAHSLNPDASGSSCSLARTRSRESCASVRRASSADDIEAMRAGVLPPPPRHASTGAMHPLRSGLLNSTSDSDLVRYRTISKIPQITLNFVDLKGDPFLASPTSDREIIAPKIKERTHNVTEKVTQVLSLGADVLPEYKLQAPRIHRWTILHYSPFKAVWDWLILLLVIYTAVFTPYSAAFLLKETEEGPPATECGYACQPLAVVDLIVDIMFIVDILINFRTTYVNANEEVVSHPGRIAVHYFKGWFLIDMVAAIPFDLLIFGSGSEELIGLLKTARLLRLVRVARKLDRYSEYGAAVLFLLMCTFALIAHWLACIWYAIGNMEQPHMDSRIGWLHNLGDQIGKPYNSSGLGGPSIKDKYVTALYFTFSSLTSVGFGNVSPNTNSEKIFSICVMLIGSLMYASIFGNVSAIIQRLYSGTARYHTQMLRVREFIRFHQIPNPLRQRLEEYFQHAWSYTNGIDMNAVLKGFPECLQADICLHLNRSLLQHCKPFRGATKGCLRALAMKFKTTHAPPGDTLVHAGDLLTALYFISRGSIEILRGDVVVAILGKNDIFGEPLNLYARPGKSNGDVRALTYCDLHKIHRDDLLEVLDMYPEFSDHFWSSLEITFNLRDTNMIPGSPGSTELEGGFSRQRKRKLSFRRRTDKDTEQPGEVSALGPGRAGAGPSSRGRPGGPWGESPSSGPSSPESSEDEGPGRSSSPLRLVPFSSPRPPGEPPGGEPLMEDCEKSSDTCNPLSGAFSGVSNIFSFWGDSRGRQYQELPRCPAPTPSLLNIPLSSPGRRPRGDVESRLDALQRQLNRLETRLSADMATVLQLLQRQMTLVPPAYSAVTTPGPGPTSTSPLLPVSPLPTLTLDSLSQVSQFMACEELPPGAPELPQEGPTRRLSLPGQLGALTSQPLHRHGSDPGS

N=C(c1ccc(C(=O)Nc2ccc(Cl)cc2C(=O)Nc2ccc(Cl)cn2)cc1)N1CCCC(C(=O)O)C1 (stereo not given)
Ki [1]: > 10 µM

C[C@H]1c2c([nH]c3ccc(C(F)(F)F)cc23)C[C@H]2CCN(CCC3(C(=O)O)CCOCC3)C[C@@H]21
IC50 [2]: 9 nM
IC50 [3]: > 5 µM

C[C@H]1c2c([nH]c3ccc(C(F)(F)F)cc23)C[C@H]2CCN(CCC3(C(=O)O)CCCCC3)C[C@@H]21
IC50 [2]: 0.6 nM
IC50 [3]: > 5 µM
Ki [4]: 0.6 nM
IC50 [5]: 1.2 nM
IC50 [6]: 0.6 nM
IC50 [7]: 0.8 nM
IC50 [8]: 0.8 nM
IC50 [9]: > 10 µM
Ki [10]: > 2000 nM
Ki [11]: > 2000 nM
Ki [12]: 1120 nM
IC50 [13]: 1140 nM
Ki (D(1A) dopamine receptor): > 2000 nM
Ki (D(2) dopamine receptor): 3.16 µM
Ki [14]: > 2000 nM
Ki [15]: > 2000 nM
Ki (Mu-type opioid receptor): > 2000 nM
Ki [16]: > 2000 nM
Ki [17]: > 2000 nM
Ki [18]: > 2000 nM
Ki [19]: > 2000 nM
clearance [20]: 10.7 mL/min/kg
Vd [21]: 3.6 L/kg
clearance [22]: 9.17 mL/min/kg
Vd [23]: 3.8 L/kg
clearance [24]: 8.83 mL/min/kg
Vd [25]: 2.2 L/kg
clearance [26]: 3.67 mL/min/kg
Vd [27]: 2.3 L/kg
MRT [28]: 5.8 h
MRT [29]: 7.9 h
MRT [30]: 4.2 h
MRT [31]: 11 h
bioavailability [32]: 79%
bioavailability [33]: 70%
bioavailability [34]: 40%
bioavailability [35]: 29%
blood plasma ratio [36]: 0.79
Kp [37]: 0.4
Kp [38]: 0.21
Activity (Rhesus monkey): Non-toxic
concentration at 0.75 h [39]: 6.5 µM
Activity (Cynomolgus monkey): Non-toxic
Activity (Canis familiaris [40]): Non-toxic
Cmax [41]: 33 µM
Activity (Canis familiaris [42]): Non-toxic

CC(C)CC(N(C)C)C1(c2ccc(Cl)cc2)CCC1 (stereo not given)
Activity (Mus musculus): Active
